# What was measured:
# Salmonella typhi = test: Antibacterial activity against Salmonella typhi MTCC 98 by broth microdilution method; format: functional, Salmonella enterica subsp. enterica serovar Typhi; conditions: Salmonella enterica
# Escherichia coli = test: Antibacterial activity against Escherichia coli MTCC 443 by broth microdilution method; format: functional
# Summary of the method: (§1)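 Broth microdilution per NCCLS, with serial dilutions in Mueller Hinton broth and DMSO as diluent. Tubes were incubated overnight at 37 °C. MIC was the lowest concentration giving no visible growth, with the control organism's MIC read to verify concentrations. Tubes without growth were subcultured overnight at 37 °C to judge bacteriostatic versus bactericidal action.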
# Streptococcus pneumoniae = test: Antibacterial activity against Streptococcus pneumoniae MTCC 1936 by broth microdilution method; format: functional; summary of the method: as §1
# Vibrio cholerae = test: Antibacterial activity against Vibrio cholerae MTCC 3906 by broth microdilution method; format: functional
# Aspergillus fumigatus = test: Antifungal activity against Aspergillus fumigatus MTCC 3008 by broth microdilution method; format: functional
# Plasmodium falciparum = test: Antimalarial activity against trophozoite stage of chloroquine-sensitive Plasmodium falciparum 3D7 infected in human erythrocytes after 48 hrs; format: functional, organism-based; conditions: 3D7, 48 h
# Summary of the method: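 Parasites were kept in continuous culture in A+ human erythrocytes in RPMI with 10% human serum. Sorbitol-synchronized trophozoites at 1–2% parasitaemia and 2.5% haematocrit were exposed to serial dilutions (maximum 1 mg/ml; 0.02% final DMSO) for 48 h at 37 °C. Growth inhibition was measured; chloroquine and quinine served as positive controls. IC50 came from duplicate experiments.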
# Clostridium tetani = test: Antibacterial activity against Clostridium tetani MTCC 449 by broth microdilution method; format: functional
# Bacillus subtilis = test: Antibacterial activity against Bacillus subtilis MTCC 441 by broth microdilution method; format: functional; summary of the method: as §1
# [1] = system: Mycobacterium tuberculosis; test: Growth inhibition of Mycobacterium tuberculosis H37Rv at 6.25 ug/mL after 12 to 28 days relative to control; format: functional
# Candida albicans = test: Antifungal activity against Candida albicans MTCC 227 by broth microdilution method; format: functional
compound,measurement,setting,value
O=C(O)c1cn(C2CC2)c2cc(N3CCNCC3)c(F)cc2c1=O [CIPROFLOXACIN],MIC,Salmonella typhi,25 µg/mL
same,MIC,Escherichia coli,25 µg/mL
same,MIC,Streptococcus pneumoniae,50 µg/mL
same,MIC,Vibrio cholerae,25 µg/mL
Cc1ccc(NN2C(N)=C(C#N)C(c3cc4cc(C)ccc4nc3Cl)C3=C2CC(C)(C)CC3=O)cc1 (stereo not drawn),MIC,Aspergillus fumigatus,500 µg/mL
same,IC50,Plasmodium falciparum,0.22 µg/mL
same,MIC,Salmonella typhi,500 µg/mL
same,MIC,Clostridium tetani,250 µg/mL
same,MIC,Escherichia coli,500 µg/mL
same,MIC,Bacillus subtilis,200 µg/mL
same,inhibition at 6.25 µg/mL,[1],32%
same,MIC,Candida albicans,500 µg/mL
same,MIC,Streptococcus pneumoniae,200 µg/mL
same,MIC,Vibrio cholerae,500 µg/mL
NYSTATIN,MIC,Aspergillus fumigatus,100 µg/mL
same,MIC,Candida albicans,100 µg/mL
CC1(C)CC(=O)C2=C(C1)N(Nc1ccc(Br)cc1)C(N)=C(C#N)C2c1cc2ccccc2nc1Cl (stereo not drawn),MIC,Aspergillus fumigatus,> 1000 µg/mL
same,IC50,Plasmodium falciparum,0.54 µg/mL
same,MIC,Salmonella typhi,250 µg/mL
same,MIC,Clostridium tetani,500 µg/mL
same,MIC,Escherichia coli,250 µg/mL
same,MIC,Bacillus subtilis,200 µg/mL
same,inhibition at 6.25 µg/mL,[1],33%
same,MIC,Candida albicans,> 1000 µg/mL
same,MIC,Streptococcus pneumoniae,100 µg/mL
same,MIC,Vibrio cholerae,100 µg/mL
Cc1ccc2nc(Cl)c(C3C(C#N)=C(N)N(Nc4ccccc4)C4=C3C(=O)CC(C)(C)C4)cc2c1 (stereo not drawn),MIC,Aspergillus fumigatus,> 1000 µg/mL
same,IC50,Plasmodium falciparum,0.15 µg/mL
same,MIC,Salmonella typhi,200 µg/mL
same,MIC,Clostridium tetani,500 µg/mL
same,MIC,Escherichia coli,100 µg/mL
same,MIC,Bacillus subtilis,500 µg/mL
same,inhibition at 6.25 µg/mL,[1],12%
same,MIC,Candida albicans,500 µg/mL
same,MIC,Streptococcus pneumoniae,250 µg/mL
same,MIC,Vibrio cholerae,250 µg/mL
CC1(C)CC(=O)C2=C(C1)N(Nc1ccc(F)cc1)C(N)=C(C#N)C2c1cc2ccccc2nc1Cl (stereo not drawn),MIC,Aspergillus fumigatus,1000 µg/mL
same,IC50,Plasmodium falciparum,0.027 µg/mL
same,MIC,Salmonella typhi,200 µg/mL
same,MIC,Clostridium tetani,200 µg/mL
same,MIC,Escherichia coli,200 µg/mL
same,MIC,Bacillus subtilis,500 µg/mL
same,inhibition at 6.25 µg/mL,[1],62%
same,MIC,Candida albicans,1000 µg/mL
same,MIC,Streptococcus pneumoniae,500 µg/mL
same,MIC,Vibrio cholerae,200 µg/mL
COc1ccc2nc(Cl)c(C3C(C#N)=C(N)N(Nc4ccc(C)cc4)C4=C3C(=O)CC(C)(C)C4)cc2c1 (stereo not drawn),MIC,Aspergillus fumigatus,500 µg/mL
same,IC50,Plasmodium falciparum,0.19 µg/mL
same,MIC,Salmonella typhi,200 µg/mL
same,MIC,Clostridium tetani,100 µg/mL
same,MIC,Escherichia coli,150 µg/mL
same,MIC,Bacillus subtilis,200 µg/mL
same,inhibition at 6.25 µg/mL,[1],50%
same,MIC,Candida albicans,500 µg/mL
same,MIC,Streptococcus pneumoniae,200 µg/mL
same,MIC,Vibrio cholerae,200 µg/mL
COc1ccc(NN2C(N)=C(C#N)C(c3cc4ccccc4nc3Cl)C3=C2CC(C)(C)CC3=O)cc1 (stereo not drawn),MIC,Aspergillus fumigatus,> 1000 µg/mL
same,IC50,Plasmodium falciparum,0.025 µg/mL
same,MIC,Salmonella typhi,200 µg/mL
same,MIC,Clostridium tetani,250 µg/mL
same,MIC,Escherichia coli,250 µg/mL
same,MIC,Bacillus subtilis,500 µg/mL
same,inhibition at 6.25 µg/mL,[1],44%
same,MIC,Candida albicans,> 1000 µg/mL
same,MIC,Streptococcus pneumoniae,200 µg/mL
same,MIC,Vibrio cholerae,250 µg/mL
CC1(C)CC(=O)C2=C(C1)N(Nc1ccccc1)C(N)=C(C#N)C2c1cc2cc(Cl)ccc2nc1Cl (stereo not drawn),MIC,Aspergillus fumigatus,1000 µg/mL
same,IC50,Plasmodium falciparum,0.21 µg/mL
same,MIC,Salmonella typhi,250 µg/mL
same,MIC,Clostridium tetani,1000 µg/mL
same,MIC,Escherichia coli,200 µg/mL
same,MIC,Bacillus subtilis,1000 µg/mL
same,inhibition at 6.25 µg/mL,[1],5%
same,MIC,Candida albicans,1000 µg/mL
same,MIC,Streptococcus pneumoniae,1000 µg/mL
same,MIC,Vibrio cholerae,1000 µg/mL
COc1ccc(NN2C(N)=C(C#N)C(c3cc4cc(C)ccc4nc3Cl)C3=C2CC(C)(C)CC3=O)cc1 (stereo not drawn),MIC,Aspergillus fumigatus,> 1000 µg/mL
same,IC50,Plasmodium falciparum,0.54 µg/mL
same,MIC,Salmonella typhi,500 µg/mL
same,MIC,Clostridium tetani,500 µg/mL
same,MIC,Escherichia coli,250 µg/mL
same,MIC,Bacillus subtilis,200 µg/mL
same,inhibition at 6.25 µg/mL,[1],3%
same,MIC,Candida albicans,> 1000 µg/mL
same,MIC,Streptococcus pneumoniae,100 µg/mL
same,MIC,Vibrio cholerae,500 µg/mL
CC1(C)CC(=O)C2=C(C1)N(Nc1ccc(Cl)cc1)C(N)=C(C#N)C2c1cc2cc(Cl)ccc2nc1Cl (stereo not drawn),MIC,Aspergillus fumigatus,> 1000 µg/mL
same,IC50,Plasmodium falciparum,0.028 µg/mL
same,MIC,Salmonella typhi,100 µg/mL
same,MIC,Clostridium tetani,200 µg/mL
same,MIC,Escherichia coli,62.5 µg/mL
same,MIC,Bacillus subtilis,200 µg/mL
same,inhibition at 6.25 µg/mL,[1],87%
same,MIC,Candida albicans,> 1000 µg/mL
same,MIC,Streptococcus pneumoniae,200 µg/mL
same,MIC,Vibrio cholerae,100 µg/mL
Cc1ccc2nc(Cl)c(C3C(C#N)=C(N)N(Nc4ccc(Cl)cc4)C4=C3C(=O)CC(C)(C)C4)cc2c1 (stereo not drawn),MIC,Aspergillus fumigatus,1000 µg/mL
same,IC50,Plasmodium falciparum,0.008 µg/mL
same,MIC,Salmonella typhi,200 µg/mL
same,MIC,Clostridium tetani,250 µg/mL
same,MIC,Escherichia coli,100 µg/mL
same,MIC,Bacillus subtilis,500 µg/mL
same,inhibition at 6.25 µg/mL,[1],15%
same,MIC,Candida albicans,500 µg/mL
same,MIC,Streptococcus pneumoniae,250 µg/mL
same,MIC,Vibrio cholerae,200 µg/mL
COc1ccc2nc(Cl)c(C3C(C#N)=C(N)N(Nc4ccc(F)cc4)C4=C3C(=O)CC(C)(C)C4)cc2c1 (stereo not drawn),MIC,Aspergillus fumigatus,500 µg/mL
same,IC50,Plasmodium falciparum,0.25 µg/mL
same,MIC,Salmonella typhi,125 µg/mL
same,MIC,Clostridium tetani,500 µg/mL
same,MIC,Escherichia coli,125 µg/mL
same,MIC,Bacillus subtilis,250 µg/mL
same,inhibition at 6.25 µg/mL,[1],22%
same,MIC,Candida albicans,250 µg/mL
same,MIC,Streptococcus pneumoniae,200 µg/mL
same,MIC,Vibrio cholerae,100 µg/mL
CCn1cc(C(=O)O)c(=O)c2cc(F)c(N3CCNCC3)cc21 [NORFLOXACIN],MIC,Salmonella typhi,10 µg/mL
same,MIC,Clostridium tetani,50 µg/mL
same,MIC,Escherichia coli,10 µg/mL
same,MIC,Bacillus subtilis,100 µg/mL
same,MIC,Streptococcus pneumoniae,10 µg/mL
same,MIC,Vibrio cholerae,10 µg/mL
CC1(C)S[C@@H]2[C@H](NC(=O)[C@H](N)c3ccccc3)C(=O)N2[C@H]1C(=O)O [AMPICILLIN],MIC,Salmonella typhi,100 µg/mL
same,MIC,Clostridium tetani,250 µg/mL
same,MIC,Escherichia coli,100 µg/mL
same,MIC,Bacillus subtilis,250 µg/mL
same,MIC,Streptococcus pneumoniae,100 µg/mL
same,MIC,Vibrio cholerae,100 µg/mL

# Source: ChEMBL document CHEMBL2040757, “New N-arylamino biquinoline derivatives: synthesis, antimicrobial, antituberculosis, and antimalarial evaluation” (Eur J Med Chem, 2012)
